Test results as given in ChEMBL document CHEMBL4689842, “EUbOPEN Chemogenomics Library wave 1” (2021).
Values joined by “and” are separate entries in the source; they are usually repeats but may differ in a detail not shown here. Equal entries are not always repeated.

Tested on: U2OS
Assay: Multiplex assay against U2OS
Assay type: toxicity, cell-based
Details: human
Summary of the method: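 Hoechst33342, BioTracker Green Microtubule Cytoskeleton Dye, MitoTracker Red and Annexin V Alexa Fluor 680 were added to live cells at seeding, and imaging on a CQ1 microscope at 37°C and 5% CO2 followed compound addition. Gating by CellPathfinder machine learning separated cells into Hoechst high-intensity objects or normal cells, then normal cells into healthy, pyknosed or fragmented nuclei, then pyknosed cells into mitotic or apoptotic. Per cents of healthy-nucleus cells are reported for the tubulin, mitochondrial-mass and membrane-permeability phenotypes.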

[1] = 12 h, 1 µM, compound concentration 1 uM, replicate 1
[2] = 12 h, 1 µM, compound concentration 1 uM, replicate 2
[3] = 12 h, 10 µM, compound concentration 10 uM, replicate 1
[4] = 12 h, 10 µM, compound concentration 10 uM, replicate 2
[5] = 24 h, 1 µM, compound concentration 1 uM, replicate 1
[6] = 24 h, 1 µM, compound concentration 1 uM, replicate 2
[7] = 24 h, 10 µM, compound concentration 10 uM, replicate 1
[8] = 24 h, 10 µM, compound concentration 10 uM, replicate 2

Structure (SMILES): CC[C@@]1(O)C(=O)OCc2c1cc1n(c2=O)Cc2cc3ccccc3nc2-1 [CAMPTOTHECIN]
- Population Healthy Nuclei (%) [1]: 34% and 42% and 78%
- Population Membrane Permeable-Phenotype (%) [1]: 11% and 13% and 14%
- Population Mitochondria Different-Phenotype (%) [1]: 25% and 31% and 35%
- Population Normal (%) [1]: 48% and 90%
- Population Pyknosed Nuclei (%) [1]: 13% and 7%
- Population Tubulin-Different-Phenotype (%) [1]: 20% and 33%
- Population Apoptotic (%) [2]: 22% and 36% and 16%
- Population Fragmented Nuclei (%) [2]: 62% and 59% and 26%
- Population Healthy Nuclei (%) [2]: 25% and 24% and 65%
- Population Hoechst High Intensity Objects (%) [2]: 62% and 50% and 28%
- Population Membrane Permeable-Phenotype (%) [2]: 10% and 9%
- Population Mitochondria Different-Phenotype (%) [2]: 45% and 38% and 22%
- Population Mitotic Cells (%) [2]: 77% and 64% and 83%
- Population Normal (%) [2]: 37% and 49% and 71%
- Population Pyknosed Nuclei (%) [2]: 12% and 15%
- Population Apoptotic (%) [3]: 47%
- Population Fragmented Nuclei (%) [3]: 13%
- Population Healthy Nuclei (%) [3]: 74%
- Population Hoechst High Intensity Objects (%) [3]: 6%
- Population Membrane Permeable-Phenotype (%) [3]: 16%
- Population Mitochondria Different-Phenotype (%) [3]: 24%
- Population Mitotic Cells (%) [3]: 52%
- Population Normal (%) [3]: 93%
- Population Pyknosed Nuclei (%) [3]: 11%
- Population Tubulin-Different-Phenotype (%) [3]: 31%
- Total Cell Count [3]: 161
- Population Apoptotic (%) [4]: 18%
- Population Fragmented Nuclei (%) [4]: 20%
- Population Healthy Nuclei (%) [4]: 68%
- Population Hoechst High Intensity Objects (%) [4]: 19%
- Population Membrane Permeable-Phenotype (%) [4]: 13%
- Population Mitochondria Different-Phenotype (%) [4]: 32%
- Population Mitotic Cells (%) [4]: 81%
- Population Normal (%) [4]: 80%
- Population Pyknosed Nuclei (%) [4]: 10%
- Population Tubulin-Different-Phenotype (%) [4]: 38%
- Total Cell Count [4]: 131
- Population Apoptotic (%) [5]: 63% and 75% and 77%
- Population Healthy Nuclei (%) [5]: 26% and 28% and 72%
- Population Membrane Permeable-Phenotype (%) [5]: 36% and 32% and 15%
- Population Mitochondria Different-Phenotype (%) [5]: 58% and 57% and 35%
- Population Mitotic Cells (%) [5]: 36% and 24% and 22%
- Population Normal (%) [5]: 43% and 46% and 91%
- Population Pyknosed Nuclei (%) [5]: 15% and 18%
- Population Tubulin-Different-Phenotype (%) [5]: 38% and 42% and 40%
- Population Apoptotic (%) [6]: 54% and 62% and 80%
- Population Fragmented Nuclei (%) [6]: 63% and 22%
- Population Hoechst High Intensity Objects (%) [6]: 59% and 27%
- Population Mitochondria Different-Phenotype (%) [6]: 54% and 50% and 33%
- Population Mitotic Cells (%) [6]: 45% and 37% and 20%
- Population Normal (%) [6]: 40% and 72%
- Population Pyknosed Nuclei (%) [6]: 21% and 11%
- Population Apoptotic (%) [7]: 80%
- Population Fragmented Nuclei (%) [7]: 21%
- Population Healthy Nuclei (%) [7]: 65%
- Population Hoechst High Intensity Objects (%) [7]: 5%
- Population Membrane Permeable-Phenotype (%) [7]: 14%
- Population Mitochondria Different-Phenotype (%) [7]: 41%
- Population Mitotic Cells (%) [7]: 20%
- Population Normal (%) [7]: 94%
- Population Pyknosed Nuclei (%) [7]: 13%
- Population Tubulin-Different-Phenotype (%) [7]: 37%
- Total Cell Count [7]: 157
- Population Apoptotic (%) [8]: 90%
- Population Fragmented Nuclei (%) [8]: 25%
- Population Healthy Nuclei (%) [8]: 64%
- Population Hoechst High Intensity Objects (%) [8]: 10%
- Population Membrane Permeable-Phenotype (%) [8]: 17%
- Population Mitochondria Different-Phenotype (%) [8]: 35%
- Population Mitotic Cells (%) [8]: 9%
- Population Normal (%) [8]: 89%
- Population Pyknosed Nuclei (%) [8]: 11%
- Population Tubulin-Different-Phenotype (%) [8]: 42%
- Total Cell Count [8]: 112
